Experimental data: ChEMBL document CHEMBL5038630 (J Med Chem, 2022)
Active and inactive are the calls of the source. No cut-off for these calls is given here.

Legend:
[1] = target: Glutamate NMDA receptor; Grin1/Grin2c (Rattus norvegicus) (UniProt P35439+Q00961); assay: Agonist activity at rat GluN1/GluN2C NMDA receptor expressed in Xenopus oocytes assessed as maximal relative efficacy measured after 4 days in presence of L-glutamte by two-electrode voltage-clamp recording assay relative to glycine; type: cell-based; conditions: Oocyte, time 4.0 day
Outline: (§1)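 Xenopus oocytes were injected with rat GluN1 and GluN2C or GluN2D cRNA (1:2) and recorded by TEVC 2–4 days later at −40 mV, room temperature, pH 7.4 HEPES/NaCl/BaCl2 saline. Concentration-response with 300 μM L-Glu present. […] NR means <5% response at the concentration given. DMSO ≤0.5%. 3–14 oocytes.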

[2] = target: T1, Glutamate NMDA receptor; Grin1/Grin2a (Rattus norvegicus) (UniProt P35439+Q00959); assay: Agonist activity at rat GluN1/GluN2A NMDA receptor expressed in Xenopus oocytes assessed as maximal relative efficacy measured after 4 days in presence of L-glutamte by two-electrode voltage-clamp recording assay relative to glycine; type: cell-based; conditions: Oocyte, time 4.0 day
Outline: (§2)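 Rat GluN1 plus GluN2A or GluN2B cRNA (1:2) in Xenopus oocytes. TEVC at −40 mV, room temperature, 2–4 days post-injection. Bath: 90 mM NaCl, 1 mM KCl, 10 mM HEPES, 0.5 mM BaCl2, 0.01 mM EDTA, pH 7.4. Oocytes were BAPTA-injected before recording. Agonist applied with 300 μM L-Glu throughout. […] NR means <5% response at the stated concentration. 3–14 oocytes.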

[3] = target: T2, Ionotropic glutamate receptor NMDA 1/2D (Rattus norvegicus) (UniProt P35439+Q62645); assay: Agonist activity at rat GluN1/GluN2D NMDA receptor expressed in Xenopus oocytes assessed as maximal relative efficacy measured at 100 uM after 4 days in presence of L-glutamte by two-electrode voltage-clamp recording assay relative to glycine; type: cell-based; conditions: Oocyte, time 4.0 day; outline: as §1
[4] = target: Glutamate NMDA receptor; Grin1/Grin2a (Rattus norvegicus, UniProt P35439+Q00959); assay: Agonist activity at rat GluN1/GluN2A NMDA receptor expressed in Xenopus oocytes measured after 4 days in presence of L-glutamte by two-electrode voltage-clamp recording assay; type: cell-based, Oocyte
Outline: (§3)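 Rat GluN1 plus GluN2A or GluN2B cRNA (1:2) in Xenopus oocytes. TEVC at −40 mV, room temperature, 2–4 days post-injection. Bath: 90 mM NaCl, 1 mM KCl, 10 mM HEPES, 0.5 mM BaCl2, 0.01 mM EDTA, pH 7.4. Oocytes were BAPTA-injected before recording. Agonist applied with 300 μM L-Glu throughout. NR means <5% response at the stated concentration. 3–14 oocytes.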

[5] = target: Glutamate NMDA receptor; Grin1/Grin2c (Rattus norvegicus, UniProt P35439+Q00961); assay: Agonist activity at rat GluN1/GluN2C NMDA receptor expressed in Xenopus oocytes measured after 4 days in presence of L-glutamte by two-electrode voltage-clamp recording assay; type: cell-based, Oocyte
Outline: (§4)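 Xenopus oocytes were injected with rat GluN1 and GluN2C or GluN2D cRNA (1:2) and recorded by TEVC 2–4 days later at −40 mV, room temperature, pH 7.4 HEPES/NaCl/BaCl2 saline. Concentration-response with 300 μM L-Glu present. NR means <5% response at the concentration given. DMSO ≤0.5%. 3–14 oocytes.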

[6] = target: T3, Glutamate NMDA receptor; Grin1/Grin2b (Rattus norvegicus) (UniProt P35439+Q00960); assay: Agonist activity at rat GluN1/GluN2B NMDA receptor expressed in Xenopus oocytes assessed as maximal relative efficacy measured at 100 uM after 4 days in presence of L-glutamte by two-electrode voltage-clamp recording assay relative to glycine; type: cell-based; conditions: Oocyte, time 4.0 day; outline: as §2
[7] = target: T3, Glutamate NMDA receptor; Grin1/Grin2b (Rattus norvegicus); assay: Agonist activity at rat GluN1/GluN2B NMDA receptor expressed in Xenopus oocytes assessed as maximal relative efficacy measured at 300 uM after 4 days in presence of L-glutamte by two-electrode voltage-clamp recording assay relative to glycine; type: cell-based; conditions: Oocyte, time 4.0 day; outline: as §2
[8] = target: T2, Ionotropic glutamate receptor NMDA 1/2D (Rattus norvegicus); assay: Agonist activity at rat GluN1/GluN2D NMDA receptor expressed in Xenopus oocytes assessed as maximal relative efficacy measured after 4 days in presence of L-glutamte by two-electrode voltage-clamp recording assay relative to glycine; type: cell-based; conditions: Oocyte, time 4.0 day; outline: as §1
[9] = target: Ionotropic glutamate receptor NMDA 1/2D (Rattus norvegicus, UniProt P35439+Q62645); assay: Agonist activity at rat GluN1/GluN2D NMDA receptor expressed in Xenopus oocytes measured after 4 days in presence of L-glutamte by two-electrode voltage-clamp recording assay; type: cell-based, Oocyte; outline: as §4
[10] = Binding affinity at recombinant GluN1a/GluN2B NMDA receptor (unknown origin) expressed in Xenopus oocytes measured after 4 days in presence of L-glutamte by two-electrode voltage-clamp recording assay; type: cell-based, Homo sapiens; conditions: oocyte
[11] = target: Glutamate NMDA receptor; Grin1/Grin2b (Rattus norvegicus, UniProt P35439+Q00960); assay: Agonist activity at rat GluN1/GluN2B NMDA receptor expressed in Xenopus oocytes measured after 4 days in presence of L-glutamte by two-electrode voltage-clamp recording assay; type: cell-based, Oocyte; outline: as §3
Oocyte [12] = assay: Agonist activity at recombinant GluN1a/GluN2B NMDA receptor (unknown origin) expressed in Xenopus oocytes assessed as inhibition of glycine-induced activation of current measured at 10 uM after 4 days in presence of L-glutamte by two-electrode voltage-clamp recording assay; type: cell-based; conditions: Homo sapiens, filed as agonist, time 4.0 day
Outline: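 Oocytes expressing GluN1/2B were BAPTA-injected and held under two-electrode voltage clamp in continuous 300 μM L-Glu. […] Values are mean ± SEM from 12 oocytes.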

Oocyte [13] = assay: Agonist activity at mutant GluN1 F484A/T518 mutant//GluN3B NMDA receptor (unknown origin) expressed in Xenopus oocytes measured after 4 days in presence of glycine by two-electrode voltage-clamp recording assay; type: cell-based; conditions: Homo sapiens, time 4.0 day
Oocyte [14] = assay: Agonist activity at mutant GluN1 F484A/T518 mutant//GluN3A NMDA receptor (unknown origin) expressed in Xenopus oocytes measured after 4 days in presence of glycine by two-electrode voltage-clamp recording assay; type: cell-based; conditions: Homo sapiens, time 4.0 day
[15] = target: T3, Glutamate NMDA receptor; Grin1/Grin2b (Rattus norvegicus); assay: Agonist activity at rat GluN1/GluN2B NMDA receptor expressed in Xenopus oocytes assessed as maximal relative efficacy measured after 4 days in presence of L-glutamte by two-electrode voltage-clamp recording assay relative to glycine; type: cell-based; conditions: Oocyte, filed as agonist, time 4.0 day; outline: as §2
[16] = target: T3, Glutamate NMDA receptor; Grin1/Grin2b (Rattus norvegicus); assay: Agonist activity at rat GluN1/GluN2B NMDA receptor expressed in Xenopus oocytes assessed as maximal relative efficacy measured at 30 uM after 4 days in presence of L-glutamte by two-electrode voltage-clamp recording assay relative to glycine; type: cell-based; conditions: Oocyte, time 4.0 day; outline: as §2
[17] = target: T2, Ionotropic glutamate receptor NMDA 1/2D (Rattus norvegicus); assay: Agonist activity at rat GluN1/GluN2D NMDA receptor expressed in Xenopus oocytes assessed as maximal relative efficacy measured at 30 uM after 4 days in presence of L-glutamte by two-electrode voltage-clamp recording assay relative to glycine; type: cell-based; conditions: Oocyte, time 4.0 day; outline: as §1
[18] = target: T1, Glutamate NMDA receptor; Grin1/Grin2a (Rattus norvegicus); assay: Agonist activity at rat GluN1/GluN2A NMDA receptor expressed in Xenopus oocytes assessed as maximal relative efficacy measured at 30 uM after 4 days in presence of L-glutamte by two-electrode voltage-clamp recording assay relative to glycine; type: cell-based; conditions: Oocyte, time 4.0 day; outline: as §2
[19] = target: T2, Ionotropic glutamate receptor NMDA 1/2D (Rattus norvegicus); assay: Agonist activity at rat GluN1/GluN2D NMDA receptor expressed in Xenopus oocytes assessed as maximal relative efficacy measured at 300 uM after 4 days in presence of L-glutamte by two-electrode voltage-clamp recording assay relative to glycine; type: cell-based; conditions: Oocyte, time 4.0 day; outline: as §1
[20] = target: T3, Glutamate NMDA receptor; Grin1/Grin2b (Rattus norvegicus); assay: Agonist activity at rat GluN1/GluN2B NMDA receptor expressed in Xenopus oocytes assessed as maximal relative efficacy measured at 10 uM after 4 days in presence of L-glutamte by two-electrode voltage-clamp recording assay relative to glycine; type: cell-based; conditions: Oocyte, time 4.0 day; outline: as §2
[21] = target: T1, Glutamate NMDA receptor; Grin1/Grin2a (Rattus norvegicus); assay: Agonist activity at rat GluN1/GluN2A NMDA receptor expressed in Xenopus oocytes assessed as maximal relative efficacy measured at 300 uM after 4 days in presence of L-glutamte by two-electrode voltage-clamp recording assay relative to glycine; type: cell-based; conditions: Oocyte, time 4.0 day; outline: as §2

Compound | Rmax ([1]; filed as agonist) [%] | Rmax [2] [%] | EC50 [4] [nM] | EC50 [5] [nM] | Rmax [6] [%] | Rmax [1] [%] | Rmax [7] [%] | Rmax [8] [%] | EC50 [9] [nM] | other results
N[C@H](CNC(=O)c1ccc(-c2ccc(Cl)cc2)o1)C(=O)O | 44 | 14 | 4300 | 1700 | < 5 | – | – | – | – | Rmax [3]: < 5%
N[C@H](CNC(=O)c1ccc(-c2cccc3c2OCCO3)o1)C(=O)O | – | – | – | 3900 | – | 17 | < 5 | – | – | –
N[C@H](CNC(=O)c1ccc(-c2ccccc2C(F)(F)F)o1)C(=O)O | – | 24 | 130 | 40 | < 5 | 36 | – | – | – | Rmax [3]: < 5%
N[C@H](CNC(=O)c1ccc(-c2ccc(Cl)c(Cl)c2)o1)C(=O)O | 74 | 20 | 23000 | 4200 | – | – | < 5 | 24 | 31000 | –
N[C@H](CNC(=O)c1ccc(-c2ccc(Cl)cc2[N+](=O)[O-])o1)C(=O)O | – | – | – | 74 | < 5 | 28 | – | – | – | Ki [10]: 100 nM; Rmax [3]: < 5%; IC50 [11]: 10000 nM; inhibition (Oocyte [12]): 57%; inhibition (Oocyte [13]): inactive; inhibition (Oocyte [14]): inactive
N[C@H](CNC(=O)c1ccc(-c2cccc3ccccc23)o1)C(=O)O | 53 | 29 | 180 | 110 | – | – | < 5 | 12 | 230 | –
N[C@H](CO)C(=O)O | 111 | – | – | – | – | – | – | – | – | Rmax ([8]; filed as agonist): 93%; Rmax ([2]; filed as agonist): 96%; Rmax [15]: 100%
N[C@H](CNC(=O)c1ccc(-c2ccccc2/C=C/c2cccc(F)c2)o1)C(=O)O | – | – | – | 750 | < 5 | 22 | – | – | – | –
N[C@H](CNC(=O)c1ccc(-c2cccc(Cl)c2)o1)C(=O)O | 68 | 27 | 4900 | 1300 | – | – | < 5 | 38 | 5000 | –
N[C@H](CNC(=O)c1ccc(-c2ccccc2Br)o1)C(=O)O | 49 | 34 | 53 | 36 | < 5 | – | – | 9 | 80 | –
N[C@H](CNC(=O)c1ccc(-c2ccccc2/C=C/c2ccccc2)o1)C(=O)O | – | – | – | 5800 | – | 16 | – | – | – | Rmax [16]: < 5%; Rmax [17]: < 5%; Rmax [18]: < 5%
N[C@H](CNC(=O)c1ccc(-c2cccc(C(F)(F)F)c2)o1)C(=O)O | – | 17 | 6600 | 1800 | – | 36 | < 5 | 35 | 7700 | –
CN(C)S(=O)(=O)c1ccccc1-c1ccc(C(=O)NC[C@@H](N)C(=O)O)o1 | 119 | 22 | 10000 | 4800 | – | – | < 5 | – | – | Rmax [19]: < 5%
COCc1ccccc1-c1ccc(C(=O)NC[C@@H](N)C(=O)O)o1 | 114 | 32 | 3100 | 1600 | – | – | < 5 | 11 | 3200 | –
N[C@H](CNC(=O)c1ccc(-c2ccccc2Cl)o1)C(=O)O | 70 | 38 | 260 | 120 | – | – | < 5 | 11 | 270 | –
Cc1ccccc1-c1ccc(C(=O)NC[C@@H](N)C(=O)O)o1 | 103 | – | 220 | 140 | – | – | – | 17 | 260 | Rmax ([2]; filed as agonist): 58%; Rmax [20]: < 5%
N[C@H](CNC(=O)c1ccc(-c2ccccc2)o1)C(=O)O | 77 | 22 | 4800 | 2900 | – | – | < 5 | 16 | 4300 | –
COc1ccc(-c2ccc(C(=O)NC[C@@H](N)C(=O)O)o2)cc1 | – | – | – | 1300 | < 5 | 26 | – | – | – | Rmax [3]: < 5%
N[C@H](CNC(=O)c1ccc(-c2ccccc2OCc2ccccc2)o1)C(=O)O | 157 | – | – | 4000 | – | – | < 5 | – | – | Rmax [21]: < 5%
